In ChEMBL document CHEMBL1129335, “Synthesis and structure-activity relationships of 2-substituted D-tryptophan-containing peptidic endothelin receptor antagonists: importance of the C-2 substituent of the D-tryptophan residue for endothelin A and B receptor subtype selectivity” (J Med Chem, 1996):

Assays:
[1] = molecular target: T1, Endothelin receptor type B (Sus scrofa, UniProt P35463); test: Binding affinity towards endothelin B receptor in porcine cerebellum membranes; type: cell membranes, Membrane
T1 sequence (P35463 whole entry): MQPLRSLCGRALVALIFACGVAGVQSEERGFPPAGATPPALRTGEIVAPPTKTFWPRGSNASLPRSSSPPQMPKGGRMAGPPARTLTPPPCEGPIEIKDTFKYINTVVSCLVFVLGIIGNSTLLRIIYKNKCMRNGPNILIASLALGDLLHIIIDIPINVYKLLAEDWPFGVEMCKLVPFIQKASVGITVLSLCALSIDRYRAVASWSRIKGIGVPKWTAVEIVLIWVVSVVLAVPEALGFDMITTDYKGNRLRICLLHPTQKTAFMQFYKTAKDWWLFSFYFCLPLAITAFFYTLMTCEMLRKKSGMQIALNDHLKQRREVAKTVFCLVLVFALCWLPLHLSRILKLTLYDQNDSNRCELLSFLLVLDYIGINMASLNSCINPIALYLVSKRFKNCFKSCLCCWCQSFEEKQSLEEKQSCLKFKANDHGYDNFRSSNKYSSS
Outline: (§1)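 Competitive binding in porcine membranes: aortic smooth muscle for ETA and cerebellum for ETB, run by a previously reported method. Variation was generally within 10%.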

Endothelin-1 receptor [2] = molecular target: T2, Endothelin-1 receptor (Sus scrofa, UniProt Q29010); test: Binding affinity towards endothelin A receptor in porcine aortic smooth muscle membranes.; outline: as §1
T2 sequence (Q29010 whole entry): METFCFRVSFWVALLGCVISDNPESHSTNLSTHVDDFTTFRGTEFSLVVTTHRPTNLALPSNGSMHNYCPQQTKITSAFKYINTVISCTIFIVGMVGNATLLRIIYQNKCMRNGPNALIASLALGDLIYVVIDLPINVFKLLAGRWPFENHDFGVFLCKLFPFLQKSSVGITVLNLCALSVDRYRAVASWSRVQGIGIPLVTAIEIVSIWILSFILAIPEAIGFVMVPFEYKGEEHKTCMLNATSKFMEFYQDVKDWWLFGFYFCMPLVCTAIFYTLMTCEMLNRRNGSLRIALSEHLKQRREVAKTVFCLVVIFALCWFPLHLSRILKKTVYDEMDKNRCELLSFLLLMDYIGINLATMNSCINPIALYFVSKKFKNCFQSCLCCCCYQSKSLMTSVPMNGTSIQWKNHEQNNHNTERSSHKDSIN

[3] = molecular target: T3, Endothelin receptor type B (Homo sapiens, UniProt P24530); test: Binding affinity towards Endothelin B receptor in human girardi heart cell membranes
T3 sequence (P24530 whole entry): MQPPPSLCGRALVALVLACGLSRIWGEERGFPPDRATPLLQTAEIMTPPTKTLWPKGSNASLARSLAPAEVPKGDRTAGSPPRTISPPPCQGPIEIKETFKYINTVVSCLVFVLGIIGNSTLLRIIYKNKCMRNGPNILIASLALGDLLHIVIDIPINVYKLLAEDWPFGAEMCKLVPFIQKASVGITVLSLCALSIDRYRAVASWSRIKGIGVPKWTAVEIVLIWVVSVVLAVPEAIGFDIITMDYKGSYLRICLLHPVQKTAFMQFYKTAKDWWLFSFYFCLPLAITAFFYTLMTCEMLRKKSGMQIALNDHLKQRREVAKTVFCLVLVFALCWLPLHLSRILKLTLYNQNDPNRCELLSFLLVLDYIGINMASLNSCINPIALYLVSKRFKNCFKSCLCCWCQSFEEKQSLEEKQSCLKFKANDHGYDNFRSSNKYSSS
Outline: (§2)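 Membrane binding assay on human receptors. ETA came from the neuroblastoma-derived line SK-N-MC and ETB from Girardi heart cells. Inhibition was expressed as IC50.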

Endothelin-1 receptor [4] = molecular target: T4, Endothelin-1 receptor (Homo sapiens, UniProt P25101); test: Binding affinity towards Endothelin A receptor in human neuroblastoma-derived cell line SK-N-MC membranes; type: cell-based; outline: as §2
T4 sequence (P25101 whole entry): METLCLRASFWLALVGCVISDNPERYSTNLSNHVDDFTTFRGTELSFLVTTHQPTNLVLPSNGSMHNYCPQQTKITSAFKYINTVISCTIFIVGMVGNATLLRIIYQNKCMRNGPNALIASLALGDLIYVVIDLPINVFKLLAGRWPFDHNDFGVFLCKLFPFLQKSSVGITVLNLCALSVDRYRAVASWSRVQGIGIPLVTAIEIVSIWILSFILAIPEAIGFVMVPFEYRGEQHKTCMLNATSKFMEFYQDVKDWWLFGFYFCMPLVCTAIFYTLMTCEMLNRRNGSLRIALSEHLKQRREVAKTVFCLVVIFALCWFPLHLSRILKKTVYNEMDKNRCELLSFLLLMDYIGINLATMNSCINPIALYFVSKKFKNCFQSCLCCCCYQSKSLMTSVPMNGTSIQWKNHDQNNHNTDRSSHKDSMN

[5] = Ability to antagonize ET-A mediated vasoconstrictor activity in isolated porcine coronary arteries; type: functional; settings: read-out: pA2 (converted)
Outline: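 Isolated porcine coronary artery rings were contracted with ET-1, an ETA-mediated response, following a reported method. Antagonism was quantified as a pA2 value.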

[6] = Ability to antagonize ET-1 mediated constriction in rabbit pulmonary arteries; type: functional, Oryctolagus cuniculus

IC50 [1] [nM]	IC50 (Endothelin-1 receptor [2]) [nM]	Structure (SMILES)	also measured
5	180	CCCCC(NC(=O)[C@@H](Cc1c(CC)[nH]c2ccccc12)NC(=O)C(CC(C)C)NC(=O)N1[C@H](C)CCC[C@@H]1C)C(=O)O (stereo not given in full)	–
4.5	2.2	CSCCC(NC(=O)[C@@H](Cc1c(Br)[nH]c2ccccc12)NC(=O)C(CC(C)C)NC(=O)N1[C@H](C)CCC[C@@H]1C)C(=O)O (stereo not given in full)	–
2.5	5.6	CCCCC(NC(=O)[C@@H](Cc1c(Br)[nH]c2ccccc12)NC(=O)C(CC(C)C)NC(=O)N1[C@H](C)CCC[C@@H]1C)C(=O)O (stereo not given in full)	–
2.1	9.2	CCCC(NC(=O)[C@@H](Cc1c(Br)[nH]c2ccccc12)NC(=O)C(CC(C)C)NC(=O)N1[C@H](C)CCC[C@@H]1C)C(=O)O (stereo not given in full)	–
13	9.6	CCCCC(NC(=O)[C@@H](Cc1c(C)[nH]c2ccccc12)NC(=O)C(CC(C)C)NC(=O)N1[C@H](C)CCC[C@@H]1C)C(=O)O (stereo not given in full)	–
1.6	470	CCCCC(NC(=O)[C@@H](Cc1c(C#N)[nH]c2ccccc12)NC(=O)C(CC(C)C)NC(=O)N1[C@H](C)CCC[C@@H]1C)C(=O)O (stereo not given in full)	–
1900	110	CCCCCC[C@@H](NC(=O)[C@@H](Cc1c(Br)[nH]c2ccccc12)NC(=O)C(CC(C)C)NC(=O)N1[C@H](C)CCC[C@@H]1C)C(=O)O (stereo not given in full)	–
5.6	15	CCCCC(NC(=O)[C@@H](Cc1c(Cl)[nH]c2ccccc12)NC(=O)C(CC(C)C)NC(=O)N1[C@H](C)CCC[C@@H]1C)C(=O)O (stereo not given in full)	–
1.9	2.4	CCCSCC(NC(=O)[C@@H](Cc1c(Br)[nH]c2ccccc12)NC(=O)C(CC(C)C)NC(=O)N1[C@H](C)CCC[C@@H]1C)C(=O)O (stereo not given in full)	–
34	8.1	CCCCC(NC(=O)[C@@H](Cc1c(Br)[nH]c2ccccc12)NC(=O)C(CC(C)C)NC(=O)N1CCCCC1C)C(=O)O (stereo not given in full)	–
4.2	9.8	C=CCC(NC(=O)[C@@H](Cc1c(Br)[nH]c2ccccc12)NC(=O)C(CC(C)C)NC(=O)N1[C@H](C)CCC[C@@H]1C)C(=O)O (stereo not given in full)	–
14	21	CC(C)CC(NC(=O)[C@@H](Cc1c(Br)[nH]c2ccccc12)NC(=O)C(CC(C)C)NC(=O)N1[C@H](C)CCC[C@@H]1C)C(=O)O (stereo not given in full)	–

The next lines start with the molecule.

Structure (SMILES)	IC50 [1] [nM]	IC50 (Endothelin-1 receptor [2]) [nM]	also measured
CCCCC(NC(=O)[C@@H](Cc1c(C#N)[nH]c2ccccc12)NC(=O)C(NC(=O)N1[C@H](C)CCC[C@@H]1C)C(C)C(C)C)C(=O)O (stereo not given in full)	7.1	810	–
CCCCC(NC(=O)[C@@H](Cc1c(Cl)[nH]c2ccccc12)NC(=O)C(NC(=O)N1[C@H](C)CCC[C@@H]1C)C(C)C)C(=O)O (stereo not given in full)	4.6	33	–
CCCCC(NC(=O)[C@@H](Cc1c(Cl)[nH]c2ccccc12)NC(=O)C(NC(=O)N1[C@H](C)CCC[C@@H]1C)C1CC1)C(=O)O (stereo not given in full)	1.3	9.3	–
Cc1[nH]c2ccccc2c1C[C@@H](NC(=O)C(CC(C)C)NC(=O)N1[C@H](C)CCC[C@@H]1C)C(=O)NC(Cc1c[nH]cn1)C(=O)O (stereo not given in full)	99	2.8	–
CCCCC(NC(=O)[C@@H](Cc1c(Br)[nH]c2ccccc12)NC(=O)C(CC(C)C)NC(=O)N1CCCC1)C(=O)O (stereo not given in full)	2700	160	–
CCCCC(NC(=O)[C@@H](Cc1c(Br)[nH]c2ccccc12)NC(=O)C(CC(C)C)NC(=O)N1CCCCCCC1)C(=O)O (stereo not given in full)	26	27	–
Cc1[nH]c2ccccc2c1C[C@@H](NC(=O)C(NC(=O)N1[C@H](C)CCC[C@@H]1C)C1CC1)C(=O)NC(Cc1c[nH]cn1)C(=O)O (stereo not given in full)	170	4.8	–
CCCCC(NC(=O)[C@@H](Cc1c(Cl)[nH]c2ccccc12)NC(=O)C(NC(=O)N1[C@H](C)CCC[C@@H]1C)C(C)CC)C(=O)O (stereo not given in full)	4.6	51	–
CCCCC(NC(=O)[C@@H](Cc1c(C)[nH]c2ccccc12)NC(=O)C(NC(=O)N1[C@H](C)CCC[C@@H]1C)C1CC1)C(=O)O (stereo not given in full)	2.9	5.7	–
CCCCC(NC(=O)[C@@H](Cc1c(Cl)[nH]c2ccccc12)NC(=O)C(CC1CC1)NC(=O)N1[C@H](C)CCC[C@@H]1C)C(=O)O (stereo not given in full)	6.2	14	–
CSCCC(NC(=O)[C@@H](Cc1c(C)[nH]c2ccccc12)NC(=O)C(NC(=O)N1[C@H](C)CCC[C@@H]1C)C1CC1)C(=O)O (stereo not given in full)	2.9	1	IC50 [3]: 4 nM; IC50 (Endothelin-1 receptor [4]): 3 nM
CCCCC(NC(=O)[C@@H](Cc1c(Cl)[nH]c2ccccc12)NC(=O)C(CCCC)NC(=O)N1[C@H](C)CCC[C@@H]1C)C(=O)O (stereo not given in full)	6.1	9	–
Cc1[nH]c2ccccc2c1C[C@H]1NC(=O)[C@H](C2CC2)NC(=O)[C@@H](C2CCCC2)NC(=O)[C@@H]2CCCN2C(=O)[C@@H](CC(=O)O)NC1=O	59	1.8	IC50 ([3]; heart): 130 nM; IC50 (Endothelin-1 receptor [4]; sk-n-mc): 2.9 nM
CCCCC(NC(=O)[C@@H](Cc1c(Br)[nH]c2ccccc12)NC(=O)C(NC(=O)N1[C@H](C)CCC[C@@H]1C)C1CC1)C(=O)O (stereo not given in full)	0.81	3.8	IC50 [3]: 1.1 nM; IC50 (Endothelin-1 receptor [4]): 13 nM; Kb [5]: 12.6 nM; pA2 [6]: 6.4
CSCCC(NC(=O)[C@@H](Cc1c(C)[nH]c2ccccc12)NC(=O)C(CC(C)C)NC(=O)N1[C@H](C)CCC[C@@H]1C)C(=O)O (stereo not given in full)	13	8	–
CCCCC(NC(=O)[C@@H](Cc1c(Br)[nH]c2ccccc12)NC(=O)C(CC(C)C)NC(=O)N1CCCCC1)C(=O)O (stereo not given in full)	110	26	–
CCCCC(NC(=O)[C@@H](Cc1c(Cl)[nH]c2ccccc12)NC(=O)C(NC(=O)N1[C@H](C)CCC[C@@H]1C)C1CCCC1)C(=O)O (stereo not given in full)	2.7	46	–
CCCCC(NC(=O)[C@@H](Cc1c(Cl)[nH]c2ccccc12)NC(=O)C(CCC)NC(=O)N1[C@H](C)CCC[C@@H]1C)C(=O)O (stereo not given in full)	7.9	20	–
CC(C)CC(NC(=O)N1[C@H](C)CCC[C@@H]1C)C(=O)N[C@H](Cc1c(Br)[nH]c2ccccc12)C(=O)NC(Cc1c[nH]c2ccccc12)C(=O)O (stereo not given in full)	1100	6.7	–
Cc1[nH]c2ccccc2c1C[C@H]1NC(=O)[C@H](C2CC2)NC(=O)[C@@H](C(C)C)NC(=O)[C@@H]2CCCN2C(=O)[C@@H](CC(=O)O)NC1=O	270	8.1	–
CCCC(NC(=O)[C@@H](Cc1c(C#N)[nH]c2ccccc12)NC(=O)C(NC(=O)N1[C@H](C)CCC[C@@H]1C)C(C)C)C(=O)O (stereo not given in full)	5.6	3000	–
CCCCC(NC(=O)[C@@H](Cc1c(Br)[nH]c2ccccc12)NC(=O)C(CC(C)C)NC(=O)N1CCCCCC1)C(=O)O (stereo not given in full)	28	9.1	–
Cc1[nH]c2ccccc2c1C[C@H]1NC(=O)[C@H](CC(C)C)NC(=O)[C@@H](C(C)C)NC(=O)[C@@H]2CCCN2C(=O)[C@@H](CC(=O)O)NC1=O	870	51	–
CC(C)CC(NC(=O)N1[C@H](C)CCC[C@@H]1C)C(=O)N[C@H](Cc1c(Br)[nH]c2ccccc12)C(=O)NC(Cc1cnc[nH]1)C(=O)O (stereo not given in full)	76	3.8	–
